{"data": "Measurements pooled from the literature", "target": "Tyrosine-protein kinase Yes (YES1, Homo sapiens, UniProt P07947)", "note": "Each line is one published result; the experiments were not run side by side."}
{"SMILES": "C=CC(=O)Nc1cc(Nc2nccc(Nc3cc(Cl)c(F)cc3C(C)(C)O)n2)c(OC)cc1N1CC[C@@H](N(C)C)C1", "test": "enzyme activity, inhibitor", "setting": "1 µM", "quantity": "inhibition", "value": "51%"}
{"SMILES": "Cc1sc(C(=O)NC2COC2)cc1-n1cc(NC(=O)Nc2c(F)cccc2Cl)cn1", "test": "enzyme activity, inhibitor", "setting": "10 µM", "quantity": "remaining activity", "value": "81.4%"}
{"SMILES": "COc1cc2ncnc(Nc3ccc(Oc4ccccc4)c(C)c3C)c2cc1OC", "test": "enzyme activity, inhibitor", "setting": "1 µM", "quantity": "inhibition", "value": "88%"}
{"SMILES": "COc1cc2nccc(Oc3ccc(NC(=O)c4c5n(n(-c6ccc(F)cc6)c4=O)CCCC5)cc3)c2cc1OC", "test": "enzyme activity, inhibitor", "setting": "0.1 µM", "quantity": "inhibition", "value": "1%"}
{"SMILES": "Cc1ccc(C(=O)Nc2ccc(CN3CCN(C)CC3)c(C(F)(F)F)c2)cc1C#Cc1cnc2cccnn12", "test": "enzyme activity", "setting": "23.5 nM", "quantity": "remaining activity", "value": "34%"}
{"SMILES": "CS(=O)(=O)NCC[C@H](NC(=O)c1cncc2c1cnn2-c1ccc(F)cc1)c1ccnc(S(C)(=O)=O)c1", "test": "cell-free assay, competition with immobilised ligand", "setting": "1 µM", "quantity": "remaining binding", "value": "100%"}
{"SMILES": "O=C1Nc2ccc(Cl)cc2C1=Cc1cc(Cl)c(O)c(Cl)c1", "test": "cell-free assay", "setting": "0.5 µM", "quantity": "remaining signal", "value": "78.3%"}
{"SMILES": "Nc1nc(Nc2ccccc2)sc1C(=O)c1c(F)cccc1F", "test": "enzyme activity, inhibitor", "setting": "10 µM", "quantity": "remaining activity", "value": "26%"}
{"SMILES": "N#CCCc1ccc2c(c1)-c1[nH]c3ccc([N+](=O)[O-])cc3c1CC(=O)N2", "test": "cell-free assay", "setting": "0.5 µM", "quantity": "remaining signal", "value": "35.8%"}
{"SMILES": "Cc1cnc(NC2CCOCC2)nc1-n1cnc(C(=O)NC(CN)c2cc(F)cc(Cl)c2)c1 (stereo not drawn)", "test": "enzyme activity, inhibitor, radiometric", "setting": "1 µM", "quantity": "remaining activity", "value": "97%"}
{"SMILES": "O=C1NC(=O)c2cc(Nc3ccc(F)cc3)c(Nc3ccc(F)cc3)cc21", "test": "cell-free assay", "setting": "0.5 µM", "quantity": "remaining signal", "value": "86.6%"}
{"SMILES": "CCN(CC)c1ccc(C2=NNC(=O)CC2C)cc1[N+](=O)[O-] (stereo not drawn)", "test": "enzyme activity, inhibitor", "setting": "10 µM", "quantity": "remaining activity", "value": "105%"}
{"SMILES": "CCN(CC)CCNC(=O)c1c(C)[nH]c(/C=C2\\C(=O)Nc3ccc(F)cc32)c1C", "test": "enzyme activity, inhibitor", "setting": "0.3 µM", "quantity": "inhibition", "value": "69%"}
{"SMILES": "C[C@@H]1CN(c2cc(-c3n[nH]c4ccc(OC5(C)CC5)cc34)ncn2)C[C@H](C)O1", "test": "cell-free assay, competition with immobilised ligand", "setting": "0.1 µM", "quantity": "remaining binding", "value": "80%"}
{"SMILES": "CCCCNc1ncc2c(-c3ccc(F)cc3)nn(C[C@H]3CC[C@H](N)CC3)c2n1", "test": "target engagement in cells, inhibitor, chemoproteomics", "setting": "20 mM", "quantity": "inhibition", "value": "92.8%"}
{"SMILES": "COc1cc(Cl)c(C(=O)N[C@@H](CN[C@H]2CC[C@@H](N)CC2)Cc2ccc(C#N)cc2)cc1-c1ccc(CN[C@H](C)c2ccc(C)cc2)o1", "test": "enzyme activity, inhibitor", "setting": "1 µM", "quantity": "remaining activity", "value": "62%"}
{"SMILES": "CCCCN(CCCC)C(=O)CN1C[C@H](c2cc(OC)c3c(c2)OCO3)[C@@H](C(=O)O)[C@@H]1CC(C)(C)CCC", "test": "cell-free assay, competition with immobilised ligand", "setting": "1 µM", "quantity": "remaining binding", "value": "100%"}
{"SMILES": "COc1cc(Nc2cnc(C#N)c(O[C@H](C)CN(C)C)n2)ncc1-c1cnn(C)c1", "test": "enzyme activity, inhibitor, radiometric", "setting": "10 µM", "quantity": "remaining activity", "value": "39%"}
{"SMILES": "O=C(O)[C@H]1[C@H](Cn2nnc3ccccc3c2=O)CC[C@@H]1C(=O)c1ccc(OCCC2CCOCC2)cc1", "test": "cell-free assay, competition with immobilised ligand", "setting": "1 µM", "quantity": "remaining binding", "value": "100%"}
{"SMILES": "FC(F)(F)Oc1cccc(-c2cnc3ccc(-c4ccncc4)nn23)c1", "test": "enzyme activity, inhibitor, radiometric", "setting": "1 µM", "quantity": "activity vs control", "value": "82%"}
{"SMILES": "CN(C)C(=O)Cn1cc(-c2nc(C3(c4ccc(-c5cnc(N)nc5)cc4)CC3)no2)cn1", "test": "cell-free assay, competition with immobilised ligand", "setting": "1 µM", "quantity": "remaining binding", "value": "87%"}
{"SMILES": "CC(C)(C)c1nc2c(s1)c1nc(N)ncc1c1ccc(NS(=O)(=O)c3c(F)cccc3F)c(F)c12", "test": "enzyme activity, inhibitor, radiometric", "setting": "1 µM", "quantity": "remaining activity", "value": "124%"}
{"SMILES": "CC(C)(O)[C@H]1CC[C@H](Nc2ccc3ncc(-c4cccc(C(F)(F)F)c4)n3n2)CC1", "test": "enzyme activity, inhibitor", "setting": "1 µM", "quantity": "remaining activity", "value": "18.1%"}
{"SMILES": "Cc1noc([C@H]2C[C@@H](c3ccc(C(F)(F)F)cc3)CN(C(=O)N3CCS(=O)(=O)C3)C2)n1", "test": "cell-free assay, competition with immobilised ligand", "setting": "1 µM", "quantity": "remaining binding", "value": "100%"}
{"SMILES": "Cc1cc(NC(=O)c2cccc3cc(-c4cccc5[nH]nc(N)c45)ccc23)ccc1F", "test": "enzyme activity, inhibitor", "setting": "0.1 µM", "quantity": "activity vs control", "value": "108%"}
{"SMILES": "Oc1cccc(-c2nc(N3CCOCC3)c3oc4ncccc4c3n2)c1", "test": "enzyme activity, inhibitor", "setting": "10 µM", "quantity": "remaining activity", "value": "92%"}
{"SMILES": "O=C(N1CCS(=O)(=O)CC1)N1C[C@H](c2ccc(OC(F)(F)F)cc2)C[C@H](c2nc(C3CC3)no2)C1", "test": "cell-free assay, competition with immobilised ligand", "setting": "1 µM", "quantity": "remaining binding", "value": "96%"}
{"SMILES": "CC/C(=N\\NC(=O)NCc1cccc(O)c1)c1ccc(O)c(C)c1O", "test": "enzyme activity, inhibitor", "setting": "0.1 µM", "quantity": "inhibition", "value": "4.5%"}
{"SMILES": "Nc1nc(NC2CCCCC2)sc1C(=O)c1ccccc1", "test": "enzyme activity, inhibitor", "setting": "10 µM", "quantity": "remaining activity", "value": "114%"}
{"SMILES": "CC(C)(O)c1cncc(-c2nc3ccc(F)cc3n2C2CC2)c1", "test": "cell-free assay, competition with immobilised ligand", "setting": "1 µM", "quantity": "remaining binding", "value": "100%"}
